ChEMBL document CHEMBL4813935, “Cyclotides from Brazilian Palicourea sessilis and Their Effects on Human Lymphocytes” (J Nat Prod, 2021)
Positions of bridges follow the written chain, without caps; N, C: chain ends. Residues, ends and D or L forms follow the SMILES beside them.

Legend:
[1] = Cytotoxicity against human HT-29 cells assessed as reduction in cell viability measured after 48 hrs by MTT assay; format: cell-based
Method in brief: (§1)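 Cells seeded at 5.0 × 10^3 per well; medium was refreshed the day after plating, then peptides were added at final 0.78–100 μM, with 0.1% (v/v) Triton X-100 as positive control. Incubation was 48 h, then MTT (5 mg/mL in PBS) for 3 h. Formazan was dissolved in DMSO and read at 600 nm. Triplicate experiments; CC50 from log(inhibitor) vs normalized response (variable slope) fit.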

[2] = Cytotoxicity against HUVEC assessed as reduction in cell viability measured after 48 hrs by MTT assay; format: cell-based; settings: human; method in brief: as §1
T-cell line = experiment: Immunosuppressive activity in anti-CD3/anti-CD28-stimulated human T-lymphocytes assessed as inhibition of cell proliferation after 72 hrs by CFSE staining based flow cytometric analysis; format: functional
Method in brief: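 Donor PBMC were isolated on a density gradient and CFSE-stained for 10 min at 37 °C. Cells were stimulated with anti-CD3 (OKT3) and anti-CD28 mAbs, 100 ng/mL each, and exposed to peptides at 1–30 μM for 72 h at 37 °C, 5% CO2. Division was read by flow cytometry and normalized to stimulated untreated cells (100%). Four independent experiments, mean ± SD.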

[3] = Hemolytic activity against human RBC assessed as concentration required to cause 50% hemolysis measured after 1 hr; format: cell-based, Erythrocyte; settings: red blood cells (erythrocytes), read-out: CC50
Method in brief: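 Donor human red blood cells were washed in PBS and diluted to 0.25% (v/v). Peptides were serially diluted from water to eight concentrations, 0.187–24 μM. Incubation was 1 h at 37 °C; PBS served as negative control and 1% Triton-X as positive control. Supernatant absorbance was read at 415 nm. CC50 (50% lysis) from log(agonist) vs response (variable slope) fit; n = 3.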

[4] = Inhibition of anti-human CD3/CD28/mAbs-stimulated human T-lymphocutes proliferation after 72 hrs by CFSE staining based flow cytometric analysis; format: functional, tissue-based; settings: T-cell
Method in brief: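 PBMC from healthy donor venous blood, density-gradient isolated; 5 × 10^6 cells/mL labelled with CFSE (1:1000 of 5 mM stock), 10 min at 37 °C, washed. Stimulated with anti-CD3 (OKT3) and anti-CD28 (28.6), each 100 ng/mL, with peptide at 1–30 μM for 72 h at 37 °C, 5% CO2. Division read by flow cytometry, normalised to stimulated untreated cells (100%); four independent experiments.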

SMILES	CC50 at 48 h [1] [µM]	CC50 at 48 h [2] [µM]	IC50 (T-cell line) [µM]	HC50 at 1 h [3] [µM]	IC50 [4] [nM]
CC(C)C[C@@H]1NC(=O)CNC(=O)[C@H](CC(N)=O)NC(=O)[C@H](CCCNC(=N)N)NC(=O)[C@H]([C@@H](C)O)NC(=O)[C@@H]2CSSC[C@@H]3NC(=O)[C@H]([C@@H](C)O)NC(=O)CNC(=O)CNC(=O)[C@H](C(C)C)NC(=O)[C@@H]4CSSC[C@H](NC(=O)[C@H](C(C)C)NC(=O)[C@H](CSSC[C@H](NC(=O)[C@H](C(C)C)NC(=O)[C@@H]5CCCN5C1=O)C(=O)NCC(=O)N[C@@H](CCC(=O)O)C(=O)N[C@@H]([C@@H](C)O)C(=O)N4)NC(=O)CNC(=O)[C@@H]1CCCN1C(=O)[C@H]([C@@H](C)O)NC(=O)[C@H](CC(N)=O)NC3=O)C(=O)N[C@@H](CO)C(=O)N[C@@H](Cc1c[nH]c3ccccc13)C(=O)N1CCC[C@H]1C(=O)N[C@@H](C(C)C)C(=O)N2	5.5	5.2	4.5	39.5	–
CC(C)C[C@@H]1NC(=O)CNC(=O)[C@H](CC(N)=O)NC(=O)[C@H](CCCNC(=N)N)NC(=O)[C@H](CCCCN)NC(=O)[C@@H]2CSSC[C@@H]3NC(=O)[C@H](CO)NC(=O)CNC(=O)[C@H]([C@@H](C)O)NC(=O)[C@H](C(C)C)NC(=O)[C@@H]4CSSC[C@H](NC(=O)[C@H](CO)NC(=O)[C@H](CSSC[C@H](NC(=O)[C@H](C(C)C)NC(=O)[C@@H]5CCCN5C1=O)C(=O)NCC(=O)N[C@@H](CCC(=O)O)C(=O)N[C@@H]([C@@H](C)O)C(=O)N4)NC(=O)CNC(=O)[C@@H]1CCCN1C(=O)[C@H]([C@@H](C)O)NC(=O)[C@H](Cc1ccc(O)cc1)NC3=O)C(=O)N[C@@H](CO)C(=O)N[C@@H](Cc1c[nH]c3ccccc13)C(=O)N1CCC[C@H]1C(=O)N[C@@H](C(C)C)C(=O)N2	5.6	> 10	–	51.7	–
CC(C)C[C@@H]1NC(=O)CNC(=O)[C@H](CC(N)=O)NC(=O)[C@H](CCCNC(=N)N)NC(=O)[C@H]([C@@H](C)O)NC(=O)[C@@H]2CSSC[C@@H]3NC(=O)[C@H]([C@@H](C)O)NC(=O)CNC(=O)CNC(=O)[C@H](C(C)C)NC(=O)[C@@H]4CSSC[C@H](NC(=O)[C@H]([C@@H](C)O)NC(=O)[C@H](CSSC[C@H](NC(=O)[C@H](C(C)C)NC(=O)[C@@H]5CCCN5C1=O)C(=O)NCC(=O)N[C@@H](CCC(=O)O)C(=O)N[C@@H]([C@@H](C)O)C(=O)N4)NC(=O)CNC(=O)[C@@H]1CCCN1C(=O)[C@H]([C@@H](C)O)NC(=O)[C@H](CC(N)=O)NC3=O)C(=O)N[C@@H](CO)C(=O)N[C@@H](Cc1c[nH]c3ccccc13)C(=O)N1CCC[C@H]1C(=O)N[C@@H](C(C)C)C(=O)N2	> 10	5.1	–	–	1900
CC[C@H](C)[C@@H]1NC(=O)[C@@H]2CCCN2C(=O)[C@H](Cc2c[nH]c3ccccc23)NC(=O)[C@H](C)NC(=O)[C@@H]2CSSC[C@@H]3NC(=O)[C@H]([C@@H](C)O)NC(=O)[C@H](CCC(=O)O)NC(=O)CNC(=O)[C@@H]4CSSC[C@H](NC(=O)CNC(=O)[C@@H]5CCCN5C(=O)[C@H]([C@@H](C)O)NC(=O)[C@H](CC(N)=O)NC(=O)[C@H](CSSC[C@H](NC1=O)C(=O)N[C@@H]([C@@H](C)O)C(=O)N[C@@H](CCCNC(=N)N)C(=O)N[C@@H](CC(N)=O)C(=O)NCC(=O)N[C@@H](CC(C)C)C(=O)N1CCC[C@H]1C(=O)N[C@@H](C(C)C)C(=O)N4)NC(=O)[C@H]([C@@H](C)O)NC(=O)CNC(=O)CNC(=O)[C@H](C(C)C)NC3=O)C(=O)N[C@@H](C(C)C)C(=O)N2	6.1	5.3	1.6	33.5	–
CC(C)C[C@@H]1NC(=O)CNC(=O)[C@H](CC(N)=O)NC(=O)[C@H](CCCNC(=N)N)NC(=O)[C@H]([C@@H](C)O)NC(=O)[C@@H]2CSSC[C@@H]3NC(=O)[C@H]([C@@H](C)O)NC(=O)CNC(=O)CNC(=O)[C@H](C(C)C)NC(=O)[C@@H]4CSSC[C@H](NC(=O)[C@H](CO)NC(=O)[C@H](CSSC[C@H](NC(=O)[C@H](C(C)C)NC(=O)[C@@H]5CCCN5C1=O)C(=O)NCC(=O)N[C@@H](CCC(=O)O)C(=O)N[C@@H]([C@@H](C)O)C(=O)N4)NC(=O)CNC(=O)[C@@H]1CCCN1C(=O)[C@H]([C@@H](C)O)NC(=O)[C@H](CC(N)=O)NC3=O)C(=O)N[C@@H](CO)C(=O)N[C@@H](Cc1c[nH]c3ccccc13)C(=O)N1CCC[C@H]1C(=O)N[C@@H](C(C)C)C(=O)N2	7.3	> 10	–	49.6	–
CC[C@H](C)[C@@H]1NC(=O)[C@@H]2CCCN2C(=O)[C@H](Cc2c[nH]c3ccccc23)NC(=O)[C@H](CO)NC(=O)[C@@H]2CSSC[C@@H]3NC(=O)[C@H]([C@@H](C)O)NC(=O)[C@H](CCC(=O)O)NC(=O)CNC(=O)[C@@H]4CSSC[C@H](NC(=O)CNC(=O)[C@@H]5CCCN5C(=O)[C@H]([C@@H](C)O)NC(=O)[C@H](CC(N)=O)NC(=O)[C@H](CSSC[C@H](NC1=O)C(=O)N[C@@H]([C@@H](C)O)C(=O)N[C@@H](CCCNC(=N)N)C(=O)N[C@@H](CC(N)=O)C(=O)NCC(=O)N[C@@H](CC(C)C)C(=O)N1CCC[C@H]1C(=O)N[C@@H]([C@@H](C)O)C(=O)N4)NC(=O)[C@H]([C@@H](C)O)NC(=O)CNC(=O)CNC(=O)[C@H](C(C)C)NC3=O)C(=O)N[C@@H](C(C)C)C(=O)N2 (cyclo(CGETCVGGTCNTPGCVCSWPICTRNGLPT); disulfide 1-15, 5-17, 10-22)	8.4	> 10	7.1	62.8	–
CC[C@H](C)[C@@H]1NC(=O)[C@@H]2CCCN2C(=O)[C@H](Cc2c[nH]c3ccccc23)NC(=O)[C@H](CO)NC(=O)[C@@H]2CSSC[C@@H]3NC(=O)[C@H]([C@@H](C)O)NC(=O)[C@H](CCC(=O)O)NC(=O)CNC(=O)[C@@H]4CSSC[C@H](NC(=O)CNC(=O)[C@@H]5CCCN5C(=O)[C@H]([C@@H](C)O)NC(=O)[C@H](CC(N)=O)NC(=O)[C@H](CSSC[C@H](NC1=O)C(=O)N[C@@H]([C@@H](C)O)C(=O)N[C@@H](CCCNC(=N)N)C(=O)N[C@@H](CC(N)=O)C(=O)NCC(=O)N[C@@H](CC(C)C)C(=O)N1CCC[C@H]1C(=O)N[C@@H](C(C)C)C(=O)N4)NC(=O)[C@H]([C@@H](C)O)NC(=O)CNC(=O)CNC(=O)[C@H](C(C)C)NC3=O)C(=O)N[C@@H](C(C)C)C(=O)N2	> 10	7.5	2.3	14.6	–
